In ChEMBL document CHEMBL1130202, “Biologically active heteroarotinoids exhibiting anticancer activity and decreased toxicity” (J Med Chem, 1997):
Activity calls are given as the source filed them. No cut-off for these calls is given here.

Tests used:
[1] = species on record: Mus musculus; test: Effect of compound on serum triglycerides levels in mice at mid dose 2 on day 8; type: functional
Method in brief: (§1)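 Male B6D2F1 mice were gavaged daily with compound in corn oil at low, mid 1, mid 2 or high dose. Serum triglycerides and circulating white blood cells were measured on the stated day (8, 29, 36, 65). Values are group mean ± SD expressed as % relative to corn-oil vehicle, with significance at p ≤ 0.05.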

[2] = species on record: Mus musculus; test: Alopecia in mice observed at mid dose 2 with Hypervitaminosis; 3/16; type: functional, organism-based
[3] = species on record: Mus musculus; test: Avoiding pressure on limbs in mice at mid dose 1 with Hypervitaminosis 0/16; type: functional, organism-based; settings: Limb
[4] = species on record: Mus musculus; test: Alopecia in mice observed at mid dose 1 with Hypervitaminosis; 2/16; type: functional, organism-based
[5] = species on record: Mus musculus; test: Alopecia in mice observed at low dose with Hypervitaminosis; 0/16; type: functional, organism-based
[6] = species on record: Mus musculus; test: Enlarged lymph in gross pathological observations in mice with hypervitaminosis A at mid dose 1 with gross observations/total number of mice in group; 2/16; type: functional, organism-based
[7] = species on record: Mus musculus; test: Avoiding pressure on limbs in mice at high dose with Hypervitaminosis; 4/16; type: functional, organism-based; settings: Limb
[8] = Mortality rate in mice at 0.8 mg/kg/day; range (7-8); type: ADME, organism-based; settings: mouse, in vivo
Method in brief: (§2)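 Male B6D2F1 mice given compound daily by gavage in corn oil at the stated dose levels, with corn oil vehicle controls. Deaths counted as animals found dead or sacrificed moribund, with day(s) of death recorded. Heteroarotinoid groups ran to day 65 and low-dose reference groups to day 25.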

[9] = system: Mus musculus; test: Skin scaling at 0.4 mg/kg/day in mice with hypervitaminosis; 15/16; type: functional, organism-based
[10] = system: Mus musculus; test: Fracture incidents in mouse at 0.05 mg/kg/day; 7/8
[11] = Mortality rate in mice at 0.1 mg/kg/day; range (12-24); type: ADME, organism-based; settings: mouse, in vivo; method in brief: as §2
[12] = system: Mus musculus; test: Alopecia observed at 0.2 mg/kg/day dose with hypervitaminosis; 10/16; type: functional, organism-based
[13] = system: Mus musculus; test: Enlarged lymph in gross pathological observations with hypervitaminosis A in mice at 0.8 mg/kg/day dose with gross observations/total number of animals in group; 8/16; type: functional, organism-based
[14] = system: Mus musculus; test: Enlarged spleen in Gross pathological observations with hypervitaminosis A at 0.01 mg/kg/day dose with gross observations/total number of animals in group; 5/8; type: functional, organism-based
[15] = system: Mus musculus; test: Enlarged spleen in gross pathological observations with hypervitaminosis A at 0.05 mg/kg/day dose with gross observations/total number of animals in group; 5/8; type: functional, organism-based
[16] = system: Mus musculus; test: Average number of fractures per mouse at 0.05 mg/kg/day
[17] = system: Mus musculus; test: Average number of fractures per mouse at 0.1 mg/kg/day
[18] = system: Mus musculus; test: Fracture incidents in mouse at 0.8 mg/kg/day; 0/16
[19] = system: Mus musculus; test: Effect of compound on thymus to body weight ratios in mice at 0.1 mg/kg/day dose; all the animals died by day 65; type: functional, organism-based
Method in brief: (§3)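 Male B6D2F1 mice were dosed daily by gavage in corn oil, with TTNPB given at 0.1–0.8 or 0.01/0.05 mg/kg/day. Thymus-to-body weight ratio (×1000) was taken at necropsy on day 65 against vehicle 1, or on day 25 for the 0.01/0.05 groups against vehicle 2. Mean ± SD of 4–8 animals, reported as % difference from vehicle.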

[20] = system: Mus musculus; test: Average number of fractures per mouse at 0.2 mg/kg/day; 1/3
[21] = system: Mus musculus; test: Effect of compound on right testicle to body weight ratios in mice at 0.4 mg/kg/day dose on day 65; dead on day 65; type: functional, organism-based
[22] = system: Mus musculus; test: Alopecia observed at 0.8 mg/kg/day dose in mice with hypervitaminosis; 3/16; type: functional, organism-based
[23] = system: Mus musculus; test: Skin scaling at 0.2 mg/kg/day in mice with hypervitaminosis; 14/16; type: functional, organism-based
[24] = system: Mus musculus; test: Calculated 30-day maximally tolerated dose based on 10% weight loss in mice at 0.01 mg/kg/day; type: functional
[25] = system: Mus musculus; test: Fracture incidents in mouse at 0.01 mg/kg/day; 1/7
[26] = species on record: Mus musculus; test: Effect of compound on adrenal to body weight ratios in mice at high dose on day 65; all the animals died by day 65; type: functional, organism-based
Method in brief: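 Male B6D2F1 mice dosed daily by gavage with compound in corn oil; vehicle 1 (corn oil) controls run to termination on day 65. Low, mid 1, mid 2 and high dose groups, with dosage increases partway through the study. Organ-to-body weight ratios (×1000) taken at necropsy on day 65, reported as mean ± SD for 4 to 8 animals and as % difference from vehicle.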

[27] = species on record: Mus musculus; test: Enlarged lymph in gross pathological observations in mice with hypervitaminosis A at mid dose 1 with gross observations/total number of mice in group; 6/16; type: functional, organism-based
[28] = species on record: Mus musculus; test: Enlarged spleen in Gross pathological observations in mice with hypervitaminosis A at high dose with gross observations/total number of mice in group; 4/16; type: functional, organism-based
[29] = species on record: Mus musculus; test: Effect of compound on thymus to body weight ratios in mice at high dose on day 65; all the animals died by day 65; type: functional, organism-based; method in brief: as §3
[30] = species on record: Mus musculus; test: Effect of compound on white blood cells levels in mice at mid dose 2 on day 8; type: functional; method in brief: as §1
[31] = species on record: Mus musculus; test: Effect of compound on serum Alkaline phosphatase levels in mice at mid dose 1 on day 36; type: functional
Method in brief: (§4)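 Male B6D2F1 mice dosed daily by oral gavage in corn oil at low, mid 1, mid 2 or high dose. Blood sampled on set days (8, 29, 36, 65) for clinical chemistry, serum alkaline phosphatase and triglycerides. Group mean ± SD reported as % relative to vehicle 1; significance p < 0.05 versus corn oil vehicle.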

[32] = species on record: Mus musculus; test: Enlarged lymph in gross pathological observations in mice with hypervitaminosis A at low dose with gross observations/total number of mice in group; 6/16; type: functional, organism-based
[33] = species on record: Mus musculus; test: Enlarged spleen in Gross pathological observations in mice with hypervitaminosis A at mid dose 2 with gross observations/total number of mice in group; 6/16
[34] = species on record: Mus musculus; test: Effect of compound on white blood cells levels in mice at mid dose 1 on day 65; type: functional; method in brief: as §1
[35] = species on record: Mus musculus; test: Fracture incidence in mouse at high dose; 4/7
[36] = species on record: Mus musculus; test: Enlarged spleen in Gross pathological observations in mice with hypervitaminosis A at low dose with gross observations/total number of mice in group; 3/16; type: functional, organism-based
[37] = species on record: Mus musculus; test: Avoiding pressure on limbs in mice at mid dose 1 with Hypervitaminosis; 0/16; type: functional, organism-based; settings: Limb
[38] = species on record: Mus musculus; test: Avoiding pressure on limbs in mice at high dose with Hypervitaminosis; 0/16; type: functional, organism-based; settings: Limb
[39] = species on record: Mus musculus; test: Alopecia in mice observed at low dose with Hypervitaminosis; 1/16; type: functional, organism-based
[40] = species on record: Mus musculus; test: Skin scaling in mice at high dose with Hypervitaminosis; 0/16; type: functional, organism-based
[41] = species on record: Mus musculus; test: Enlarged lymph in gross pathological observations in mice with hypervitaminosis A at mid dose 2 with gross observations/total number of mice in group; 2/16; type: functional, organism-based
[42] = species on record: Mus musculus; test: Skin scaling in mice at mid dose 1 with Hypervitaminosis; 1/16; type: functional, organism-based
[43] = species on record: Mus musculus; test: Effect of compound on serum Alkaline phosphatase levels in mice at mid dose 1 on day 29; type: functional; method in brief: as §4

For CC(/C=C/C=C(\C)c1ccc2c(c1)C(C)(C)CCO2)=C\C(=O)O, the Activity [1] was 112.3, the Activity [2] was “inactive” and the Activity [3] was “inactive”. The Activity [4] was “inactive”, the Activity [5] was “inactive” and the Activity [6] was “inactive”. For the same compound, the Activity [7] was “Weak activity”.

For C/C(=C\c1ccc(C(=O)O)cc1)c1ccc2c(c1)C(C)(C)CCC2(C)C, the Mortality [8] was 16 day of death, the Activity [9] was “Active” and the Activity [10] was “Active”. For the same compound, the Mortality [11] was 7 day of death, the Activity [12] was “Weak activity” and the Activity [13] was “Weak activity”. For the same compound, the Activity [14] was “Weak activity”, the Activity [15] was “Weak activity” and the Activity [16] was 3.3. For the same compound, the Activity [17] was 2, the Activity [18] was “inactive” and the Activity [19] was “Toxic”. For the same compound, the Activity [20] was “Weak activity”, the Activity [21] was “Toxic” and the Activity [22] was “inactive”. The Activity [23] was “Active”, the Max tolerated dose [24] was over 8 µg/kg and the Activity [25] was “inactive”.

With C/C(=C\c1ccc(C(=O)O)cc1)c1ccc2c(c1)C(C)(C)CCO2 the Activity [26] was “Toxic”, the Activity [27] was “Weak activity” and the Activity [28] was “Weak activity”. For the same compound, the Activity [29] was “Toxic”, the Activity [30] was 5.26 and the Activity [31] was 81.5. For the same compound, the Activity [32] was “Weak activity”, the Activity [33] was “Weak activity” and the Activity [34] was 5.46. The Activity [35] was “Weak activity” and the Activity [36] was “inactive”.

With CC(/C=C/C=C(\C)c1ccc2c(c1)C(C)(C)CCS2)=C\C(=O)O the Activity [37] was “inactive”, the Activity [38] was “inactive” and the Activity [39] was “inactive”. For the same compound, the Activity [40] was “inactive”, the Activity [41] was “inactive” and the Activity [42] was “inactive”. It also gave an Activity [43] of 135.8.
